Bioassay records as filed in PubChem.
IMP-1 inhibitor – blocks Pseudomonas aeruginosa IMP-1 metallo-beta-lactamase | purified IMP-1, nitrocefin hydrolysis, epi-absorbance fluorescence | inhibition, % at 5.6 µM | 0.45% of 290,000 active;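 active means inhibition above the mean plus 3 SD of all compounds in the same screening run, cut at about 4.5% in these data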;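 further: 0% = IMP-1 with DMSO and 100% = DMSO wells lacking enzyme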
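System: purified IMP-1 / Input: IMP-1 dispensed at 0.2 nM / Medium: 50 mM HEPES pH 7.1, 50 µM ZnSO4, 0.05% Brij 35 / Timing: 15 min enzyme–compound preincubation, then 25 min nitrocefin reaction, 25 °C / Technique: plate fluorescence quenching by hydrolysis product, ex 480/em 530 nm / Repeats: singlicate testing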
aSyn UTR inh – MLPCN primary screen, SNCA 5' untranslated region; 0.82% of 300,000 active; inhibition, % (tested at 7.5 µM); alpha-synuclein 5'UTR reporter, inhibitor activity; AID 1813; in the data active means inhibition above about 60%;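 further: H4 neuroglioblastoma cells stably carrying SNCA 5'UTR luciferase fusion; 0% = DMSO wells and 100% = positive control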
Mdm2 MdmX PPI – inhibitors of human Mdm2/MdmX interaction; SaOS-2 split-luciferase Mdm2/MdmX complementation, luminescence; inhibition, % at 8 µM; 3% of 330,000 active;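 active means inhibition of at least 50% at 8 µM in the primary screen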
VIM-2 inh – inhibitors of Pseudomonas aeruginosa VIM-2 metallo-beta-lactamase; 0.89% of 290,000 active; inhibition, % at 5.6 µM; AID 1527; purified VIM-2, nitrocefin hydrolysis, epi-absorbance fluorescence;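 active means inhibition above the mean of all tested compounds plus 3 SD, cutoff set per screening run, cut at about 7.5% in these data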;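 further: red hydrolysis product quenches plate fluorescence so inhibitors raise well fluorescence; 0% = enzyme with DMSO and 100% = DMSO without enzyme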
Jurkat NFkB inh – lowers PMA/ionomycin-induced NF-kB signal in Jurkat cells; PMA/ionomycin-induced NF-kB luciferase reporter, luminescence; inhibition, % at 4 µM; 0.53% of 330,000 active; in the data active means inhibition above about 50%
697 NFkB inh – lowers PMA/ionomycin-induced NF-kB signal in 697 B cells; 697 B-cell NF-kB luciferase reporter, 16 h; inhibition, % at 4 µM; 0.33% of 330,000 active; in the data active means inhibition above about 35%
Mdm2 MdmX conf – confirmation of human Mdm2/MdmX interaction inhibitors. shares compounds with Mdm2 MdmX PPI. Mdm2-MdmX binding, luminescent assay. inhibition, % at 8 µM. 55% of 10,000 active. AID 489028; in the data active means inhibition above about 40%
Full FLuc ctr – inhibits full-length luciferase, flagging false Mdm2/MdmX hits. shares compounds with Mdm2 MdmX PPI. SaOS-2 full-length luciferase counterscreen, luminescence. inhibition, % at 8 µM. 77% of 6,200 active. AID 504607;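 active means mean inhibition at 8 µM reaching about 37%, which flags the compound as non-specific, limit read from the data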;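 further: p53-null SaOS-2 cells with luciferase driven by a doxycycline-inducible promoter; compound on cells about two nights before reading with doxycycline added after day one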
Numbers without * were called inactive; / = no result given. Most compounds without a hit are left out; they make up all but 4.7% or so of the library.

SMILES | IMP-1 inhibitor | aSyn UTR inh | Mdm2 MdmX PPI | VIM-2 inh | Jurkat NFkB inh | 697 NFkB inh | Mdm2 MdmX conf | others
N=c1n(CCN2CCCCC2)c2ccccc2n1CC(O)c1cccc(Br)c1 (configuration not stated) | -1 | -34 | 98* | 0 | 27 | 2 | 78* | Full FLuc ctr=34
C=CCC[C@@H](Cc1ccc(F)cc1)C(=O)OC[C@@H](Cc1c[nH]c2ccccc12)NC(=O)[C@H](CC=C)CC(=O)N(CCO)Cc1ccccc1 | / | / | 94* | / | -6 | 5 | 26
COc1ccc(-c2nnc(SCc3c(C)noc3C)n2N)cc1OC | -3 | 15 | -13 | -1 | 2 | 19 | /
C=CC[N@@+]12CC[C@]34c5ccccc5N5/C=C6\C7N(/C=C(\C53)[C@@H](C[C@@H]41)/C(=C/CO)C2)c1ccccc1[C@@]71CC[N@@+]2(CC=C)C/C(=C\CO)[C@@H]6C[C@@H]12 (some centres not stated) | / | / | -6 | / | -1 | -11 | /
O=C1C(c2ccccc2)=[N+]([O-])c2ccccc21 | / | -94 | 93* | / | 5 | -4 | 19
COc1ccc(-c2ccc3c(c2)S(=O)(=O)c2cccc(C(=O)NCc4cc(C)oc4C(F)(F)F)c2C3=O)cc1OC | / | / | 36 | / | -5 | -4 | /
OC(CNCc1ccco1)Cn1c2ccc(Br)cc2c2cc(Br)ccc21 (configuration not stated) | -3 | 24 | 75* | -2 | -8 | -35 | 31 | Full FLuc ctr=70*
O=C(c1ccc(N2CCCC2=O)cc1)N1CCN(c2cccc(C(F)(F)F)c2)CC1 | / | / | 20 | / | 8 | -11 | /
Cc1ccc(S(=O)(=O)Oc2ccccc2/C=N/NC(N)=S)cc1 | -3 | 59 | 54* | -3 | 37 | 14 | 56* | Full FLuc ctr=45*
COC(=O)Nc1ccc(S(=O)(=O)N2CCCCC2)cc1 | -1 | 26 | 16 | -2 | -1 | -29 | /
Cc1ccc(S(=O)(=O)c2ncccc2[N+](=O)[O-])cc1 | 1 | -39 | 90* | -1 | 27 | 7 | 77* | Full FLuc ctr=52*
CN1C(c2ccc(F)cc2)=CS/C1=C(/C#N)c1nnc(N2CCOCC2)n1-c1ccccc1 | -3 | -74 | -6 | -1 | 4 | 18 | /
CN(C)c1ncnc2c1ncn2C1OC(CO)C(O)C1O (configuration not stated) | -1 | 108* | 76* | -2 | 35 | -104 | 43* | Full FLuc ctr=20
COc1cc2c(cc1OC)C(c1cccs1)N(C(=O)C(C)C)CC2 (configuration not stated) | -3 | -15 | -1 | -3 | -3 | 1 | /
S=C1NC2=C(CCCC2=C2SCCS2)C(c2ccccc2)N1 (configuration not stated) | -3 | -324 | 65* | -4 | -12 | 0 | 23
CC(C#N)(NC(=O)CN1CCN(S(=O)(=O)c2ccccc2Cl)CC1)C1CC1 (configuration not stated) | / | / | 31 | / | 0 | 25 | /
Clc1ccc2c(c1)CCc1cccnc1C2=C1CCNCC1 | -1 | 13 | 61* | -2 | 12 | 7 | 36
Cc1ccc(Nc2c(N)c(=O)oc3ccccc23)cc1 | 1 | -60 | 58* | 2 | 15 | -20 | 37
CCN(CC)c1ccc(/C=N/NC(=O)c2ccco2)cc1 | -5 | -39 | / | 0 | / | / | /
O=C(O)CSc1ncnc2sc(-c3ccccc3)cc12 | -2 | 3 | 22 | 1 | 5 | -18 | /
Cc1ccnc(NS(=O)(=O)c2ccccc2)c1 | 1 | 5 | 3 | 0 | -6 | -9 | /
Cc1ccc(F)c([C@H]2C3C=CCC(c4ccccc4)C3C(=O)N2Cc2ccccc2)c1 (some centres not stated) | / | 43 | 58* | / | 13 | -72 | 24
CC(C)C[C@H](NC(=O)N1CCn2c1nc1ccccc12)C(=O)N[C@@H](C(=O)O)c1ccccc1 | -5 | 11 | 9 | -3 | 2 | 8 | /
CCOC(=O)c1ccc(NC(=O)c2c(N)n(Cc3ccccc3)c(=O)[nH]c2=O)cc1 | / | 13 | 96* | / | 7 | 5 | 31
COc1ccc(/C=C(\C#N)c2nc3ccc(C)cc3[nH]2)cc1Oc1ccc(C(F)(F)F)cc1[N+](=O)[O-] | -1 | -85 | 83* | -2 | 3 | -39 | 12
SMILES | IMP-1 inhibitor | aSyn UTR inh | Mdm2 MdmX PPI | VIM-2 inh | Jurkat NFkB inh | 697 NFkB inh | Mdm2 MdmX conf | others
C[C@H]1CCC(=O)N([C@H](COc2ccccc2)Cc2ccccc2)CC1 | -3 | -2 | 22 | -1 | 3 | 14 | /
COC(=O)c1c(-c2ccc(C)cc2)csc1NC(=O)c1c(-c2ccccc2)noc1C | -1 | 68* | 79* | 1 | -46 | -199 | 80* | Full FLuc ctr=39*
COC(=O)C(NC(=O)CCc1nnc2ccc(N3CCCCC3)nn12)C(C)C (configuration not stated) | -2 | -16 | 17 | -2 | -17 | 10 | /
COc1cc(/C=C/C(=O)O)cc(S(=O)(=O)Nc2ccccc2Oc2ccccc2)c1OC | -3 | 5 | -2 | 1 | 5 | 18 | /
COc1cc(-c2cc(C(=O)Nc3ccc(S(=O)(=O)NCc4ccco4)cc3)c3ccccc3n2)cc(OC)c1OC | -1 | -53 | 63* | 0 | 49 | -9 | 77* | Full FLuc ctr=50*
Cc1cccc(COc2ccc(/C=N/NC(=O)c3nnn(-c4nonc4N)c3C)cc2)c1 | -3 | -47 | 5 | -7 | -10 | 15 | /
COc1cc(Cl)cc2c1Sc1ccccc1/C2=C/CCN(C)C | -2 | -42 | 69* | -2 | 10 | -8 | 13
Cc1oc(-c2ccccc2Cl)nc1CS(=O)CC(=O)NC1CC1 (configuration not stated) | -4 | -14 | 12 | -3 | 12 | 16 | /
O=[N+]([O-])c1cccc(NC(=S)Nc2nc(-c3ccccc3Cl)cs2)c1 | -1 | 14 | 96* | -6 | -23 | -46 | 85* | Full FLuc ctr=63*
Cc1ccc(CNC(=O)Nc2ccc(F)cc2)n1C | -3 | -27 | / | -3 | / | / | /
Cc1ccc(OC(C)C(=O)N(C)c2ccccc2)c([N+](=O)[O-])n1 (configuration not stated) | / | / | 26 | / | -11 | 2 | /
Cc1cc(N/N=C/c2ccccc2O)nc(-c2ccccc2O)n1 | -5 | 25 | 72* | -4 | -25 | -17 | 72* | Full FLuc ctr=46*
Cc1cc(C)c2nc(C)cc(Nc3ccc(C(=O)N4CCOCC4)cc3)c2c1 | -3 | 6 | -26 | 3 | -3 | -7 | /
CC1CCN(c2[nH]c(=S)c(C#N)c3c2CCCC3)CC1 | -4 | 10 | -11 | 1 | 10 | 10 | /
